Laboratory results published in ChEMBL document CHEMBL1153925, “Synthesis, characterization and biological activity of ring-substituted 6-benzylamino-9-tetrahydropyran-2-yl and 9-tetrahydrofuran-2-ylpurine derivatives” (Bioorg Med Chem, 2009).
The source made the active and inactive calls. No cut-off for these calls is given here.

Tested on: Nicotiana tabacum
Test: Cytokinin activity in tobacco callus assessed as stimulation of callus growth relative to 6-benzylaminopurine
Assay type: functional, organism-based
In short: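 Compounds dissolved in DMSO, diluted with water to 5 × 10^-2 M stock, then diluted in medium to 10^-8 to 10^-4 M. Final DMSO ≤0.2%; solvent control 0.2% DMSO. Readout was cytokinin-dependent tobacco callus growth. Activity is expressed relative to 10^-6 M BAP (=100%) at each compound's optimal concentration. Five replicates per concentration; whole test run at least twice.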

SMILES	Activity
COc1ccc(CNc2ncnc3c2ncn3C2CCCCO2)c(OC)c1 (centres undefined)	inactive
COc1cc(CNc2ncnc3c2ncn3C2CCCCO2)cc(OC)c1 (centres undefined)	inactive
COc1ccc(CNc2ncnc3c2ncn3C2CCCCO2)c(OC)c1OC (centres undefined)	inactive
COc1ccc(CNc2ncnc3c2ncn3C2CCCCO2)cc1OC (centres undefined)	inactive
